Measurements reported in ChEMBL document CHEMBL1833880, “Biologically active arborinane-type triterpenoids and anthraquinones from Rubia yunnanensis” (J Nat Prod, 2011).
In brackets after ≈: the same amount, converted by molar mass. Activity calls are given as the source filed them. The calls are words filed in the database; no cut-off is given here.

Assays:
A549 [1] = assay: Cytotoxicity against human A549 cells at >10 uM after 48 hrs by SRB assay; assay type: functional, cell-based
HeLa [2] = assay: Cytotoxicity against human HeLa cells after 48 hrs by SRB assay; assay type: functional, cell-based
Method in brief: (§1)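 Cells plated 24 h, then exposed to serial dilutions up to 20 μg/mL for 48 h at 37 °C in 5% CO2. They were fixed with cold 50% TCA for 1 h at 4 °C, stained with 0.4% SRB in 1% acetic acid for 15 min, and the bound dye was dissolved in 10 mM Tris base. Absorbance was read at 560 nm. IC50 was taken from triplicate tests.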

SMMC-7721 [3] = assay: Cytotoxicity against human SMMC7721 cells at >10 uM after 48 hrs by SRB assay; assay type: functional, cell-based
Staphylococcus aureus = assay: Antibacterial activity against Staphylococcus aureus CGMCC1.2465 after 24 hrs by turbidimetric method; assay type: functional; conditions: for MIC50: CGMCC1.2465, 24 h
Method in brief: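 Inoculum was adjusted by OD620 to McFarland 0.5 and diluted to 1 × 10^6 cfu/mL. It was exposed to serial dilutions up to 25 μg/mL in Mueller-Hinton broth at 37 °C for 24 h, and absorbance was read at 620 nm. MIC50 was taken from triplicate tests. Ampicillin was the reference.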

HeLa [4] = assay: Cytotoxicity against human HeLa cells at >10 uM after 48 hrs by SRB assay; assay type: functional, cell-based
SMMC-7721 [5] = assay: Cytotoxicity against human SMMC7721 cells after 48 hrs by SRB assay; assay type: functional, cell-based; conditions: SMMC-7721, 48 h
Method in brief: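 Cells seeded 24 h, then exposed to serial dilutions (top concentration 20 μg/mL) for 48 h at 37 °C, 5% CO2. Fixed with ice-cold 50% TCA at 4 °C for 1 h, stained 15 min with 0.4% SRB in 1% acetic acid, dye solubilized in 10 mM Tris base, absorbance at 560 nm. Triplicate; IC50 reported. Paclitaxel and camptothecin as positive controls.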

Candida albicans = assay: microbe, parasite or virus in culture; assay type: functional; conditions: CGMCC 2.2086, 24 h
A549 [6] = assay: Cytotoxicity against human A549 cells after 48 hrs by SRB assay; assay type: functional, cell-based; conditions: A549, 48 h; method in brief: as §1

CC(=O)O[C@@H]1C[C@@H](C(C)C)[C@]2(CO)CC[C@@]3(C)[C@H]4C(=CC[C@]3(C)[C@@H]12)[C@@]1(C)C=CC(=O)C(C)(C)[C@@H]1C[C@@H]4O
Activity (A549 [1]): inactive | IC50 (HeLa [2]): 7.9 µM | Activity (SMMC-7721 [3]): inactive

CC(=O)OC[C@@]12CC[C@@]3(C)[C@H]4C(=CC[C@]3(C)[C@H]1[C@H](O)C[C@H]2C(C)C)[C@@]1(C)CC[C@H](O[C@@H]2O[C@H](CO[C@@H]3O[C@H](CO)[C@@H](O)[C@H](O)[C@H]3O)[C@@H](O)[C@H](O)[C@H]2O)C(C)(C)[C@@H]1C[C@@H]4O
Activity (A549 [1]): inactive | IC50 (HeLa [2]): 2.2 µM | Activity (SMMC-7721 [3]): inactive

CC(=O)OC[C@H]1O[C@@H](Oc2cc3c(c(O)c2C)C(=O)c2ccc(O)cc2C3=O)[C@H](O[C@@H]2O[C@@H](C)[C@H](O)[C@@H](O)[C@H]2O)[C@@H](O)[C@@H]1O
Activity (A549 [1]): inactive | IC50 (HeLa [2]): 4.2 µM | Activity (SMMC-7721 [3]): inactive

O=C1c2ccccc2C(=O)c2cc(CO)c(O)cc21
Activity (A549 [1]): inactive | IC50 (HeLa [2]): 3 µM | Activity (SMMC-7721 [3]): inactive

Cc1c(O)cc2c(c1O)C(=O)c1ccc(O)cc1C2=O
MIC50 (Staphylococcus aureus): 21.5 µM (≈ 5.81 µg/mL)

COC1=CC(=O)c2ccccc2C1=O [2-Methoxy-1,4-naphthoquinone]
Activity (A549 [1]): inactive | Activity (HeLa [4]): inactive | IC50 (SMMC-7721 [5]): 4.3 µM | Activity (Staphylococcus aureus): inactive | MIC50 (Candida albicans): 16 µM (≈ 3.01 µg/mL)

CC1(C)S[C@@H]2[C@H](NC(=O)[C@H](N)c3ccccc3)C(=O)N2[C@H]1C(=O)O [AMPICILLIN]
MIC50 (Staphylococcus aureus): 0.1 µM (≈ 0.0349 µg/mL)

CC[C@@]1(O)C(=O)OCc2c1cc1n(c2=O)Cc2cc3ccccc3nc2-1 [CAMPTOTHECIN]
IC50 (SMMC-7721 [5]): 0.003 µM

Clc1ccc(COC(Cn2ccnc2)c2ccc(Cl)cc2Cl)c(Cl)c1 (stereo not drawn) [MICONAZOLE NITRATE]
MIC50 (Candida albicans): 0.9 µM

CC(=O)O[C@H]1C(=O)[C@@]2(C)[C@H]([C@H](OC(=O)c3ccccc3)[C@]3(O)C[C@H](OC(=O)[C@H](O)[C@@H](NC(=O)c4ccccc4)c4ccccc4)C(C)=C1C3(C)C)[C@]1(OC(C)=O)CO[C@@H]1C[C@@H]2O [PACLITAXEL]
IC50 (HeLa [2]): 0.6 µM

CC(=O)O[C@@H]1C[C@@H](C(C)C)[C@]2(CO)CC[C@@]3(C)[C@H]4C(=CC[C@]3(C)[C@@H]12)[C@@]1(C)CC[C@H](O)C(C)(C)[C@@H]1C[C@@H]4O [RUBIARBONOL G]
IC50 (A549 [6]): 7 µM | IC50 (HeLa [2]): 2.2 µM | Activity (SMMC-7721 [3]): inactive | MIC50 (Staphylococcus aureus): > 25 µM | MIC50 (Candida albicans): 10.8 µM (≈ 5.58 µg/mL)

CC(C)[C@@H]1C[C@@H](O)[C@H]2[C@@]1(C)CC[C@@]1(C)C3=CC[C@H]4C(C)(C)[C@@H](O)CC[C@]4(C)C3=CC[C@]21C [RUBIYUNNANOL A]
IC50 (A549 [6]): 9.8 µM | IC50 (HeLa [4]): > 10 µM | Activity (SMMC-7721 [3]): inactive

CC(C)[C@@H]1CC=C2[C@@]1(C)CC[C@@]1(C)[C@H]3C(=CC[C@]21C)[C@@]1(C)CC[C@H](O)C(C)(C)[C@@H]1C[C@@H]3O [RUBIYUNNANOL B]
IC50 (A549 [6]): 8.2 µM | IC50 (HeLa [2]): 5.3 µM | Activity (SMMC-7721 [3]): inactive
